Among the data in ChEMBL document CHEMBL1127023, “Nonpeptide angiotensin II receptor antagonists. Synthesis and biological activity of benzimidazoles” (J Med Chem, 1993) are IC50, inhibition in vivo and inhibition values, retold here.

The structures appear in SMILES notation.

A short description of test [1]: In vitro for inhibition of specific binding of [125I]-angiotensin II (0.2 nM) to bovine adrenal cortex.
Test [2] deals with Rattus norvegicus. Kind of test: In vivo for inhibition of the Angiotensin II (0.1 ug/kg) induced increase in blood pressure in conscious male rat at 100 mg/kg for 3h/7h. The class given is functional. In short, it runs like this:
(§1)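 Conscious male Jcl:Sprague-Dawley rats (300–400 g), femoral artery and vein cannulated under pentobarbital the day before. AII 100 ng/kg iv was given twice as control. Compound was dosed orally as a gum arabic suspension, then AII challenges were repeated. Pressor-response inhibition was read at 3 and 7 h after dosing, from duplicate experiments.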

For test [3], the system named is Rattus norvegicus. Kind of test: In vivo for inhibition of the Angiotensin II (0.1 ug/kg) induced increase in blood pressure in conscious male rat at 30 mg/kg for 3h/7h. The test is classed as functional. In short, it runs like this: as §1
For test [4], the system named is Rattus norvegicus. Briefly: In vivo for inhibition of the Angiotensin II (0.1 ug/kg) induced increase in blood pressure in conscious male rat at 10 mg/kg for 0.5h/1h. The test is classed as functional.
Test [5] has as its target Angiotensin II receptor (Rattus norvegicus) (UniProt P29089+P25095+P35351). Briefly: In vivo inhibition of angiotensin II (0.1 ug/kg) induced increase in blood pressure in conscious male rat at 3 mg/kg for 3h/7h. Also noted: dose 3 mg/kg. The test is classed as functional, organism-based. In outline: as §1
The test system of test [6] is Rattus norvegicus. Briefly: In vivo inhibition of angiotensin II (0.1 ug/kg) induced increase in blood pressure in conscious male rat at 10 mg/kg for 3h/7h. The test is classed as functional. In outline: as §1
Test [7] is described as follows: In vitro for inhibition of specific binding of [125I]-angiotensin II (0.02 nM) to bovine adrenal cortex. The class given is tissue-based, Bos taurus.
Test [8] concerns Rattus norvegicus. Kind of test: In vivo inhibition of angiotensin II (0.1 ug/kg)-induced increase in blood pressure in conscious male rat at 10 mg/kg for 3h/7h. The class given is functional. In outline:
as §1

The term IC50 denotes the concentration at which inhibition is half-maximal. Lower therefore signals inhibition by little substance. Take `CCCCc1nc2cccc(C(=O)NC(C)C)c2n1Cc1ccc(-c2ccccc2-c2nn[nH]n2)cc1`: the concentration for half-maximal inhibition (IC50) in test [1] was 540 nM.
By inhibition in vivo is commonly meant the drop in the measured response relative to a control, in per cent. As to `CCCCc1nc2cc(C(=O)OC)ccc2n1Cc1ccc(-c2ccccc2-c2nn[nH]n2)cc1`, in test [1], the IC50 was found to be 740 nM. In the test on Rattus norvegicus [2], the inhibition in vivo at 100 mg/kg is -13%.
In the case of `CCCCc1nc2cc(Cl)ccc2n1Cc1ccc(-c2ccccc2-c2nn[nH]n2)cc1`, in test [1], the concentration for half-maximal inhibition (IC50) came to 1500 nM. The inhibition in vivo at 30 mg/kg in the test on Rattus norvegicus [3] is -8%. For the same compound, in the test with Rattus norvegicus [4], the inhibition in vivo at 10 mg/kg is 45%.
The like results for `CCCCc1nc2ccc(Cl)cc2n1Cc1ccc(-c2ccccc2-c2nn[nH]n2)cc1` were, in that order, 3100 nM, 18% and 23%.
The term inhibition denotes the drop in the measured response relative to a control, in per cent. Regarding `CCCCc1nc2ccc(C)c(C(=O)O)c2n1Cc1ccc(-c2ccccc2-c2nn[nH]n2)cc1`, the IC50 in test [1] was found to be 340 nM. For the same compound, in test [5], the inhibition amounted to 40%.
As for `CCCCc1nc2ccccc2n1Cc1ccc(-c2ccccc2C(=O)O)cc1`, the 50% inhibitory concentration (IC50) in test [1] was 1100 nM. Further, the inhibition in vivo at 100 mg/kg in the test on Rattus norvegicus [2] was determined as 45%. Moreover, the inhibition in vivo at 10 mg/kg in the test on Rattus norvegicus [4] is 20%.
As to `CCCCc1nc2cccc(COC)c2n1Cc1ccc(-c2ccccc2-c2nn[nH]n2)cc1`, the IC50 in test [1] was 600 nM. Moreover, the inhibition in test [5] is 54%.
As to `CCCCc1nc2cccc(CC(=O)O)c2n1Cc1ccc(-c2ccccc2-c2nn[nH]n2)cc1`, the IC50 in test [1] is 2600 nM.
On to `CCCCc1nc2cccc(C(=O)OCC)c2n1Cc1ccc(-c2ccccc2-c2nn[nH]n2)cc1`, for which, in test [1], the half-inhibitory concentration (IC50) was found to be 1400 nM. For the same compound, the inhibition in test [5] was 51%.
As to `CCCCOC(=O)c1cccc2nc(CCCC)n(Cc3ccc(-c4ccccc4-c4nn[nH]n4)cc3)c12`, the IC50 in test [1] came to 1200 nM. Moreover, the inhibition in vivo at 30 mg/kg in the test on Rattus norvegicus [3] was 78%. The inhibition in test [5] stood at 9%.
As for `CCCCc1nc2cc(Cl)cc(C(=O)O)c2n1Cc1ccc(-c2ccccc2-c2nn[nH]n2)cc1`, the inhibition in test [5] was 23%.
With `CCCCc1nc2ccc(OC)cc2n1Cc1ccc(-c2ccccc2-c2nn[nH]n2)cc1`, in test [1], the concentration for half-maximal inhibition (IC50) worked out at 1100 nM. The inhibition in vivo at 100 mg/kg with Rattus norvegicus [2] was 5%. Moreover, in the test on Rattus norvegicus [4], the inhibition in vivo at 10 mg/kg came to 77%.
As to `CCCCc1nc2cc(C)cc(C(=O)OC)c2n1Cc1ccc(-c2ccccc2-c2nn[nH]n2)cc1`, the IC50 in test [1] amounted to 870 nM. The inhibition in test [5] is 41%.
The compound `CCCCc1nc2c(C(=O)O)cccc2n1Cc1ccc(-c2ccccc2-c2nn[nH]n2)cc1` showed an IC50 in test [1] above 10000 nM. The inhibition in vivo at 10 mg/kg in the test with Rattus norvegicus [6] stood at 19%.
Regarding `CCCCc1nc2ccc(C)c(C(=O)OCC)c2n1Cc1ccc(-c2ccccc2-c2nn[nH]n2)cc1`, in the test on Rattus norvegicus [3], the inhibition in vivo at 30 mg/kg was determined as 100%. The same compound came in with an IC50 in test [7] of 910 nM. For the same compound, the inhibition in test [5] was 13%.
`CCCCc1nc2cccc(CC(=O)OCC)c2n1Cc1ccc(-c2ccccc2-c2nn[nH]n2)cc1`: the half-inhibitory concentration (IC50) in test [1] was found to be 250 nM. In addition, the inhibition in vivo at 30 mg/kg with Rattus norvegicus [3] turned out to be 82%. For the same compound, in test [5], the inhibition came to 24%.
In test [1], `CCCCc1nc2cccc(OC)c2n1Cc1ccc(-c2ccccc2-c2nn[nH]n2)cc1` had an IC50 of 2800 nM. Moreover, the inhibition in test [5] was -6%.
With `CCCCc1nc2cccc(C(=O)O)c2n1Cc1ccc(-c2ccccc2C(=O)O)cc1`, the IC50 in test [1] turned out to be 660 nM. Besides, in the test on Rattus norvegicus [3], the inhibition in vivo at 30 mg/kg came to 46%. Moreover, the inhibition in test [5] was determined as 2%.
For the compound `CCCCc1nc2ccc(C(=O)O)cc2n1Cc1ccc(-c2ccccc2-c2nn[nH]n2)cc1`, in test [1], the IC50 was 9000 nM. The inhibition in vivo at 30 mg/kg with Rattus norvegicus [3] came to 9%.
For `CCCCc1nc2ccccc2n1Cc1ccc(-c2ccccc2-c2nn[nH]n2)cc1`, in test [1], the half-maximal inhibitory concentration (IC50) was 900 nM. Also, the inhibition in vivo at 10 mg/kg in the test with Rattus norvegicus [8] is 13%; in the test on Rattus norvegicus [4], 52%. In the test with Rattus norvegicus [3], the inhibition in vivo at 30 mg/kg was found to be 18%.
For `CCCCc1nc2cc(C)cc(C(=O)O)c2n1Cc1ccc(-c2ccccc2-c2nn[nH]n2)cc1`, the concentration for half-maximal inhibition (IC50) in test [1] came out at 1300 nM. The inhibition in test [5] turned out to be 80%.
The compound `CCCCc1nc2cc(C(=O)O)ccc2n1Cc1ccc(-c2ccccc2-c2nn[nH]n2)cc1` had a half-inhibitory concentration (IC50) in test [1] of 5500 nM. In test [5], the inhibition is 7%.
The like results for `CCCCc1nc2cccc(C(=O)O)c2n1Cc1ccc(-c2ccccc2-c2nn[nH]n2)cc1` were, in that order, 550 nM and 91%.
With `CCCCc1nc2cc(OC)ccc2n1Cc1ccc(-c2ccccc2-c2nn[nH]n2)cc1`, the IC50 in test [1] turned out to be 910 nM. Further, the inhibition in vivo at 100 mg/kg with Rattus norvegicus [2] was determined as 84%. Besides, the inhibition in vivo at 10 mg/kg in the test with Rattus norvegicus [4] was 60%.
With `CCCCc1nc2c(C(N)=O)cccc2n1Cc1ccc(-c2ccccc2-c2nn[nH]n2)cc1`, the inhibition in vivo at 30 mg/kg in the test on Rattus norvegicus [3] was 28%.
Consider `CCCCc1nc2cccc(CO)c2n1Cc1ccc(-c2ccccc2-c2nn[nH]n2)cc1`, for which the IC50 in test [1] is 450 nM. For the same compound, the inhibition in vivo at 30 mg/kg in the test with Rattus norvegicus [3] was found to be 41%. Also, in test [5], the inhibition came out at 16%.
Consider `CCCCc1nc2cccc(CN(C)C)c2n1Cc1ccc(-c2ccccc2-c2nn[nH]n2)cc1`, for which the IC50 in test [1] came out at 2400 nM. Besides, the inhibition in test [5] was determined as 12%.
In test [1], `CCCCc1nc2cc(Cl)cc(C(=O)OC)c2n1Cc1ccc(-c2ccccc2-c2nn[nH]n2)cc1` came in with a concentration for half-maximal inhibition (IC50) of 440 nM. In addition, the inhibition in test [5] stood at 57%.
As to `CCCCc1nc2cccc(C(=O)OC)c2n1Cc1ccc(-c2ccccc2-c2nn[nH]n2)cc1`, in test [1], the IC50 was 320 nM. In test [5], the inhibition is 78%.
The compound `CCCCc1nc2ccc(C(=O)OC)cc2n1Cc1ccc(-c2ccccc2-c2nn[nH]n2)cc1` had an IC50 in test [1] of 440 nM. Further, in the test with Rattus norvegicus [3], the inhibition in vivo at 30 mg/kg came to 0%.
Consider `CCCCc1nc2cccc(C)c2n1Cc1ccc(-c2ccccc2-c2nn[nH]n2)cc1`, for which, in test [1], the IC50 came to 330 nM. The inhibition in test [5] is 8%.
In test [1], `CCCCc1nc2cccc(O)c2n1Cc1ccc(-c2ccccc2-c2nn[nH]n2)cc1` returned an IC50 of 1100 nM. Also, the inhibition in vivo at 30 mg/kg in the test with Rattus norvegicus [3] worked out at 56%. Also, the inhibition in test [5] was found to be 2%.
Compound `CCCCc1nc2c(C(=O)OC)cccc2n1Cc1ccc(-c2ccccc2-c2nn[nH]n2)cc1` had a half-inhibitory concentration (IC50) in test [1] of 7200 nM. Further, the inhibition in vivo at 30 mg/kg in the test with Rattus norvegicus [3] worked out at 9%.
Take `CCCCc1nc2cccc(C(=O)O)c2n1Cc1ccc(-c2ccccc2-c2nnnn2C)cc1`: the IC50 in test [1] came out at 3400 nM. In addition, in test [5], the inhibition turned out to be 77%.
